Screens deposited in PubChem by several laboratories.
MsrA inhibitor: bovine MsrA enzyme inhibitors, primary screen, biochemical, absorbance, HTS | purified bovine MsrA, absorbance read-out | inhibition, % at 15.5 µM | actives 0.75% (n = 360,000); in the data active = inhibition above about 4.5%
NR2E3 ag-1: inhibitors of NR2E3-RetCOR corepressor binding, primary screen, NR2E3 agonist project, biochemical, TR-FRET, GST-NR2E3, biotin-RetCOR. actives 0.12% (n = 320,000). 1536-well. inhibition of corepressor binding, % at 4.78 µM. Photoreceptor-specific nuclear receptor (Homo sapiens), Q9Y5X4;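 active = percent inhibition above the cutoff of mean plus 3 SD of all tested compounds, set per screening campaign, cut at about 20% in these data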
Target sequence (Q9Y5X4 whole entry, looked up): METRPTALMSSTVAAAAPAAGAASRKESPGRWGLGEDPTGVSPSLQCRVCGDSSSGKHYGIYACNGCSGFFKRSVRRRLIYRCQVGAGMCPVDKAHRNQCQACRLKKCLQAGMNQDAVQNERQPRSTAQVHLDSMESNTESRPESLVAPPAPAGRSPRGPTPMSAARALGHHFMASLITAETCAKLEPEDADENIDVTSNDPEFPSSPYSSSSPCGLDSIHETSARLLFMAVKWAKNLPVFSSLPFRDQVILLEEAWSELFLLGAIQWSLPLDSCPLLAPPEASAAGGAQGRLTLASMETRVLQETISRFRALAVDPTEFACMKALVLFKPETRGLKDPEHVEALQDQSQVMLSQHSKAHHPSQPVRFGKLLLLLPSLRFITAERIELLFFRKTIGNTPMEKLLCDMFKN
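System: GST-tagged NR2E3 plus biotinylated RetCOR corepressor; Buffer or medium: pH 7.5 Tris-based buffer; Probe or stimulus: RetCOR corepressor, biotinylated, 7 nM; Doses: compound at 4.8 µM, single dose; Schedule: 5 h incubation at 4 °C; Technique: time-resolved FRET; Evaluation: percent inhibition of TR-FRET ratio; Replication: one well per compound, singlicate testing.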
bovine MsrA act: bovine MsrA enzyme activators, primary screen, biochemical, absorbance, HTS; Methionine sulfoxide reductase A (Bos taurus); purified bovine MsrA, absorbance read-out; activation, % at 10.6 µM; actives 0.3% (n = 360,000); AID 602163, 2012; in the data active = activation above about 7.5%
NadD block: inhibitors of S. aureus NadD, primary screen, biochemical, colorimetric, uHTS | inhibition, % at 20 µM | AID 602399, 2012 | actives 0.78% (n = 360,000) | Nicotinate-nucleotide adenylyltransferase NadD (Staphylococcus aureus N315) | purified NadD enzyme, colorimetric absorbance read-out; in the data active = inhibition above about 26%
GalR3 antagonist: GalR3 antagonists in HEK293 cells, primary screen, cell-based, fluorescence readout. Galanin receptor type 3 (Homo sapiens), O60755. HEK293 GalR3-CNG cAMP membrane potential fluorescence; galR3 body fused to GalR1 C-terminus. inhibition, % at 3 µM. actives 0.44% (n = 360,000);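 active = inhibition above the screen-wide average plus 3 SD, cut at about 13% in these data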;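 also: forskolin and galanin both at EC90 stimulate the cells; cAMP rise reported by CNG channel membrane potential dye signal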
NR2E3 ag-2: NR2E3 agonists in two-hybrid cells, primary screen, cell-based, luminescence, CHO-S, Gal4-NCOR/VP16-NR2E3; Photoreceptor-specific nuclear receptor (Homo sapiens), Q9Y5X4; actives 0.35% (n = 360,000); inhibition of corepressor binding, % at 3.98 µM; luciferase;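 active = inhibition above the mean of all tested compounds plus 3 SD, cut at about 70% in these data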;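 also: higher means lower luciferase signal from less NR2E3 corepressor binding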
NadD inh conf: inhibitors of S. aureus NadD, confirmation, biochemical, colorimetric, single concentration; shares compounds with NadD block; purified S. aureus NadD, colorimetric enzyme assay; inhibition, % at 20 µM; actives 13% (n = 2,000); in the data active = inhibition mostly above about 42%, no sharp cut-off; inactive = mostly below about 42%
A number is an active result. Most compounds without a hit are left out; they make up all but 2.5% or so of the library.

What do the screens show for `CCN1CCN(C2=C(NS(=O)(=O)c3ccccc3)C(=O)c3ccccc3C2=O)CC1`?
MsrA inhibitor: inactive; NR2E3 ag-1: inactive; bovine MsrA act: inactive; NadD block: inactive; GalR3 antagonist: inactive; NR2E3 ag-2: inactive

What do the screens show for `Cc1ccc(Cc2cnc(NC(=O)/C(C#N)=C/c3ccc(-c4ccccc4[N+](=O)[O-])o3)s2)cc1`?
MsrA inhibitor: inactive; NR2E3 ag-1: inactive; bovine MsrA act: inactive; NadD block: 29.1; GalR3 antagonist: inactive; NR2E3 ag-2: inactive; NadD inh conf: inactive

How did COc1ccc(NC(=O)CSc2nc3nc(-c4cccs4)cc(C(F)(F)F)c3c(=O)[nH]2)c(OC)c1 do in these assays?
MsrA inhibitor: inactive; NR2E3 ag-1: inactive; bovine MsrA act: inactive; NadD block: 40; GalR3 antagonist: inactive; NR2E3 ag-2: inactive; NadD inh conf: 60

What do the screens show for `Cc1c2ccccc2nc2ccccc12`?
MsrA inhibitor: inactive; NR2E3 ag-1: inactive; bovine MsrA act: inactive; NadD block: inactive; GalR3 antagonist: inactive; NR2E3 ag-2: inactive

Results for Cc1ccccc1-n1c(Cn2c(=O)sc3ccccc32)nnc1SCC(=O)Nc1nccs1 ?
MsrA inhibitor: inactive; NR2E3 ag-1: inactive; bovine MsrA act: inactive; NadD block: inactive; GalR3 antagonist: inactive; NR2E3 ag-2: inactive

How did CCOc1ccccc1Nc1nc(-c2sc(NC(=O)c3cccc(Cl)c3)nc2C)cs1 do in these assays?
MsrA inhibitor: inactive; NR2E3 ag-1: inactive; bovine MsrA act: inactive; NadD block: 55; GalR3 antagonist: inactive; NR2E3 ag-2: inactive; NadD inh conf: inactive

What do the screens show for `O=C(CSc1nc2ccccc2c(=O)[nH]1)Nc1ccc([N+](=O)[O-])cc1`?
MsrA inhibitor: inactive; bovine MsrA act: inactive; NadD block: inactive; GalR3 antagonist: inactive; NR2E3 ag-2: inactive

Results for COc1ccc(N2C(=S)NC3CS(=O)(=O)CC32)cc1 (stereo not given) ?
MsrA inhibitor: inactive; NR2E3 ag-1: inactive; bovine MsrA act: inactive; NadD block: inactive; GalR3 antagonist: inactive; NR2E3 ag-2: inactive

What do the screens show for `Cc1ccc2[nH]c(C)c(CCNC(=O)c3cc4cc([N+](=O)[O-])ccc4oc3=O)c2c1`?
MsrA inhibitor: inactive; NR2E3 ag-1: inactive; bovine MsrA act: inactive; NadD block: 33.1; GalR3 antagonist: inactive; NR2E3 ag-2: inactive; NadD inh conf: inactive

What do the screens show for `Cn1cc2cc([N+](=O)[O-])ccc2n1`?
MsrA inhibitor: inactive; NR2E3 ag-1: inactive; bovine MsrA act: inactive; NadD block: inactive; GalR3 antagonist: inactive; NR2E3 ag-2: inactive

Results for CC1CCCCN1c1nnc(NC(=O)c2cc(-c3ccc(Br)cc3)on2)s1 (stereo not given) ?
MsrA inhibitor: inactive; NR2E3 ag-1: inactive; bovine MsrA act: inactive; NadD block: 31.2; NR2E3 ag-2: inactive; NadD inh conf: inactive

How did Cc1ccc(NC(=O)CSc2nc3ccc(Nc4nc(N5CCOCC5)nc(N5CCOCC5)n4)cc3s2)cc1 do in these assays?
MsrA inhibitor: inactive; bovine MsrA act: inactive; NadD block: 30.3; GalR3 antagonist: inactive; NR2E3 ag-2: inactive; NadD inh conf: inactive

Results for CCCS(=O)(=O)NC(=O)C1(C)CCN(C(=O)c2ccccc2F)C1 (stereo not given) ?
MsrA inhibitor: inactive; bovine MsrA act: inactive; NadD block: inactive; GalR3 antagonist: inactive; NR2E3 ag-2: inactive

What do the screens show for `O=C(N/N=C/c1ccccn1)c1cc(-c2ccc(Br)cc2)nc2ccccc12`?
MsrA inhibitor: inactive; NR2E3 ag-1: inactive; bovine MsrA act: inactive; NadD block: 32.0; GalR3 antagonist: inactive; NR2E3 ag-2: inactive; NadD inh conf: inactive

How did COc1cc(NS(=O)(=O)c2ccc(NC(=O)/C(=C/c3ccccc3Cl)NC(=O)c3ccccc3)cc2)nc(OC)n1 do in these assays?
MsrA inhibitor: inactive; NR2E3 ag-1: inactive; bovine MsrA act: inactive; NadD block: 33.1; GalR3 antagonist: inactive; NR2E3 ag-2: inactive; NadD inh conf: 48.9

Results for Cc1c(C(=O)O)sc2nc(/C=C/c3cccc(F)c3)[nH]c(=O)c12 ?
MsrA inhibitor: inactive; NR2E3 ag-1: inactive; bovine MsrA act: inactive; NadD block: inactive; GalR3 antagonist: inactive; NR2E3 ag-2: inactive

Results for N#Cc1ccc(Oc2cccc3cccnc23)c([N+](=O)[O-])c1 ?
MsrA inhibitor: inactive; NR2E3 ag-1: inactive; bovine MsrA act: inactive; NadD block: inactive; GalR3 antagonist: inactive; NR2E3 ag-2: inactive

How did CC(C)c1ccc(/C=N/Nc2cc(N3CCOCC3)nc(N3CCOCC3)n2)cc1 do in these assays?
MsrA inhibitor: inactive; NR2E3 ag-1: inactive; bovine MsrA act: inactive; NadD block: inactive; GalR3 antagonist: inactive; NR2E3 ag-2: inactive

What do the screens show for `O=C(Nc1ccc(Cl)cc1)[C@@H]1[C@@H]2C(=O)N(c3ccc(Cl)cc3)C(=O)[C@@H]2[C@H]2C=CC=NN21`?
MsrA inhibitor: inactive; NR2E3 ag-1: inactive; bovine MsrA act: inactive; NadD block: 37; GalR3 antagonist: inactive; NR2E3 ag-2: inactive; NadD inh conf: inactive

Results for O=C(Nc1ccc2cn[nH]c2c1)c1c(Cl)cccc1Cl ?
MsrA inhibitor: inactive; NR2E3 ag-1: inactive; bovine MsrA act: inactive; NadD block: inactive; GalR3 antagonist: inactive; NR2E3 ag-2: inactive

How did COC(=O)c1ccc(/C=C2\CCn3c2nc2cc(C(=O)O)ccc2c3=O)cc1 do in these assays?
NR2E3 ag-1: inactive; bovine MsrA act: inactive; NadD block: inactive; NR2E3 ag-2: inactive

What do the screens show for `Cc1ccc(/C=C/c2nc3sc(C(=O)O)c(C)c3c(=O)[nH]2)cc1[N+](=O)[O-]`?
MsrA inhibitor: inactive; NR2E3 ag-1: inactive; bovine MsrA act: inactive; NadD block: 35.8; GalR3 antagonist: inactive; NR2E3 ag-2: inactive; NadD inh conf: inactive

Results for O=C(/C=C/c1ccco1)NC(=S)Nc1nc(-c2ccc3ccccc3c2)cs1 ?
MsrA inhibitor: inactive; NR2E3 ag-1: inactive; bovine MsrA act: inactive; NadD block: 30.3; GalR3 antagonist: inactive; NR2E3 ag-2: inactive; NadD inh conf: inactive

How did Cc1cc(-c2csc(NC(=O)c3ccccc3C(F)(F)F)n2)c(C)n1Cc1ccccc1 do in these assays?
MsrA inhibitor: inactive; NR2E3 ag-1: inactive; bovine MsrA act: inactive; NadD block: 33; GalR3 antagonist: inactive; NR2E3 ag-2: inactive; NadD inh conf: inactive
